Hits are enriched below; roughly 3.5% of the tested compounds scored in any of these assays.
RGS4 pot: RGS4 potentiators or activators, primary screen, cell-based, HEK293 M3R inducible RGS4, calcium flux; 0.92% of 310,000 active; B-score at 10 µM; carbachol calcium flux Fluo4; hits give low values;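 active means B-score of the integrated calcium signal more than 4 SD below the library mean, with starting fluorescence not abnormally high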;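 further: negative B-score means reduced calcium response which marks RGS4 activation or potentiation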
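System: HEK293 FlpIn-TREx cells, stable M3R, doxycycline-inducible RGS4. Timing: overnight RGS4 induction, 30 min dye load 37 °C, 20 min compound RT. Also added: carbachol, ECmax concentration. Measured by: Fluo4 fluorescence kinetic imaging of calcium. Evaluation: integrated calcium ratio converted to B score.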
MrgX1 antagonist: antagonists of human MrgX1 receptor, primary screen, HEK293 cells, Fluo-4 calcium flux. 1.3% of 310,000 active. BAM8-22 antagonism; hits give low values. B-score at 10 µM. AID 588676, 2011;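 active means calcium-response B-score plate-corrected more than 3 library SD below zero, starting fluorescence within 5 deviations, no agonist response on first addition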;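 further: peak minus trough fluorescence over baseline after final BAM8-22 challenge near maximal dose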
Target sequence (Q96LB2 whole entry, looked up): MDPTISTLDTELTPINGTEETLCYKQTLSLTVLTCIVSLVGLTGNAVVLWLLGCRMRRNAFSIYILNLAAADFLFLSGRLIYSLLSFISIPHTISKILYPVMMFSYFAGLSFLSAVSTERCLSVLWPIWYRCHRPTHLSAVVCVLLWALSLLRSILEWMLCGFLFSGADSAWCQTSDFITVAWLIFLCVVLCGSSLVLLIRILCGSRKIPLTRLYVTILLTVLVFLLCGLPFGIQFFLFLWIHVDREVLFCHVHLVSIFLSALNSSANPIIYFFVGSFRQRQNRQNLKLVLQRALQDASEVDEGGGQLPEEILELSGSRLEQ
RGS4 inh: RGS4 inhibitors, primary screen, cell-based, HEK293 M3R inducible RGS4, calcium flux; Regulator of G-protein signaling 4 (Homo sapiens), P49798; 0.45% of 310,000 active; Fluo-4 calcium flux; hits give high values; triggered by carbachol at its EC20; B-score at 10 µM;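 active means B-score, a plate-corrected calcium signal, over three deviations above library mean, with baseline fluorescence within five deviations of library mean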;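 further: RGS4 expression induced by doxycycline in cells with stable M3 receptor; B-score is computed from the integrated fluorescence ratio over baseline after carbachol; higher B-score means a larger calcium signal and so more RGS4 inhibition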
Target sequence (P49798 whole entry, looked up): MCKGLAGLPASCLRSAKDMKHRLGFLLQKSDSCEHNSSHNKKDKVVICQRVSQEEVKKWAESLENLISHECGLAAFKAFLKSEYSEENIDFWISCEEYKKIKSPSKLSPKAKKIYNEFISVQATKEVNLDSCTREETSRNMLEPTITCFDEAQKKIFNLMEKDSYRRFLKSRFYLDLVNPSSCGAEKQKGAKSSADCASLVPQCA
MrgX1 ag: agonists of human MrgX1 receptor, primary screen, HEK293 cells, Fluo-4 calcium flux. Mas-related G-protein coupled receptor member X1 (Homo sapiens), Q96LB2. AID 588627, 2011. 0.44% of 310,000 active. Fluo-4 calcium fluorescence, agonist mode; hits give high values. B-score at 10 µM;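 active means calcium response B-score plate-corrected fluorescence ratio at least 3 library SD, with starting fluorescence B-score inside 5 SD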
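System – MrgX1-expressing HEK293 cells · Incubation – cells plated overnight, dye loaded 0.5 h 37 °C, 0.5 h room temperature · Technique – kinetic Fluo-4 NW fluorescence of intracellular calcium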
MrgX1 PAM: positive allosteric modulators of MrgX1, primary screen, HEK293 cells, Fluo-4 calcium flux | 0.63% of 310,000 active | B-score at 10 µM | FDSS; hits give high values;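 active means plate-corrected calcium response at least 3 library SD above typical, normal starting fluorescence, not activating the receptor alone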;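 further: compound read alongside a low EC10 to EC30 dose of BAM8-22 agonist; peak minus trough fluorescence over baseline measured at the second addition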
MrgX1 ant reconf: MrgX1 receptor antagonists, duplicate retest, confirmation, HEK293 cells, Fluo-4 calcium flux; shares compounds with MrgX1 antagonist; BAM8-22 calcium flux; hits give low values; remaining BAM8-22 calcium response % of control (hits give low values), % at 10 µM; 19% of 2,300 active;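 active means remaining agonist calcium response no higher than 100% minus 3 SD of agonist-only control wells, with starting fluorescence near control levels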;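 further: agonist BAM8-22 given at a near maximal EC90 to ECmax level; peak minus minimum fluorescence divided by baseline after agonist addition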
HEK293 Ca flux: nonspecific calcium signal in parental HEK293, confirmation, counter-screen for MrgX1 antagonist project, parental HEK293 cells, Fluo-4 calcium flux; shares compounds with MrgX1 antagonist; Fluo-4 calcium fluorescence, FDSS; fluorescence ratio F(max-min)/F0 at 10 µM; 2% of 4,000 active;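 active means duplicate-averaged calcium fluorescence ratio at least three times the standard deviation of buffer wells, a nonspecific response in parental cells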
HEK293 Ca counter: calcium response in parental HEK293 cells, primary screen, counter-screen for MrgX1 allosteric activator project, cell-based, Fluo-4 calcium flux, duplicate. shares compounds with MrgX1 antagonist. Fluo-4 fluorescence ratio; hits give high values. fluorescence ratio F(max-min)/F0 at 10 µM. 0.4% of 4,000 active. AID 624114, 2012;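 active means calcium fluorescence ratio, averaged over duplicates, at least 3 SD of the buffer-well ratio, meaning a nonspecific response in receptor-free cells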;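 further: untransfected parental HEK293 lacking MrgX1 used as counterscreen for MrgX1 allosteric activators; fluorescence change taken during the second addition on a kinetic imager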
HEK293 Ca cntr2: calcium response in parental HEK293 cells, primary screen, counter-screen for MrgX1 agonist project, cell-based, Fluo-4 calcium flux, duplicate, agonist mode | shares compounds with MrgX1 antagonist | Fluo-4 calcium fluorescence (FDSS); hits give high values | fluorescence ratio F(max-min)/F0 at 10 µM | 8.7% of 4,000 active | AID 624115, 2012;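 active means calcium fluorescence ratio at least three times the spread of buffer wells, meaning a non-specific response in parental cells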
* marks the source's active call; other numbers are inactive results; i = inactive; . = no result shown.

SMILES	RGS4 pot	MrgX1 antagonist	RGS4 inh	MrgX1 ag	MrgX1 PAM	MrgX1 ant reconf	HEK293 Ca flux	HEK293 Ca counter	HEK293 Ca cntr2
CC1Cc2ccccc2N1C(=O)CSc1nc2cc3c(cc2cc1C#N)OCO3 (stereo not given)	.	-8.5*	.	i	i	i	i	i	i
COc1ccc(OCC(=O)Nc2cccc(C(C)=O)c2)cc1	i	-6.3*	i	i	i	i	i	i	i
O/C(=C\Sc1nnc(Cc2ccccc2)o1)c1ccc(F)cc1	i	i	i	i	i	.	.	.	.
C=CCNC(=O)c1ccc(-n2cccc2)cc1	i	-8*	i	i	i	i	i	i	i
CS(=O)(=O)c1[nH]nc(-c2cccc(Cl)c2)c1C#N	i	i	i	i	i	.	.	.	.
CC1CCc2nc3ccccc3c(C(=O)OCC(=O)N3CCc4ccccc43)c2C1 (stereo not given)	i	i	i	i	i	.	.	.	.
O=C(Nc1nnc(CC2=CCCCC2)s1)Nc1ccccc1F	i	i	i	i	i	.	.	.	.
O=C(OCc1nnc(-c2ccccc2)o1)C1CC(=O)N(c2ccccc2)C1 (stereo not given)	i	i	i	i	i	.	.	.	.
O=C(c1ccccc1-c1ccccc1)N1CCCCC1	i	-5.2*	i	i	i	i	i	i	i
O=C(COc1ccc(Cl)cc1Cl)c1ccc[nH]1	i	i	i	i	i	.	.	.	.
CC(=O)N/N=c1\sc2ccccc2n1C	i	i	i	i	i	.	.	.	.
CCN(CC)S(=O)(=O)c1ccc(C(=O)Nc2cc3oc4ccccc4c3cc2OC)cc1	i	-6.8*	i	i	i	i	i	i	i
O=C(/C=C/c1ccco1)NC(=S)Nc1nc(-c2ccc(Cl)cc2)cs1	i	i	i	i	i	.	.	.	.
COc1cccc(C(=O)NCC(=O)NCc2cc(=O)n(C)c(=O)n2C)c1OC	i	i	i	i	i	.	.	.	.
O=C1CC(N2CCN(Cc3ccccc3)CC2)C(=O)N1CCc1ccccc1 (stereo not given)	i	-5.4*	i	i	i	i	i	i	i
CCn1c(C)[n+](CC(O)COCC2CC=CCC2)c2ccccc21 (stereo not given)	i	i	i	i	i	.	.	.	.
COc1ccccc1NC(=S)N(C(C)C)C(C)c1ccccn1 (stereo not given)	i	i	i	i	i	.	.	.	.
COc1ccccc1-c1coc2cc(OC(=O)N3CCOCC3)ccc2c1=O	i	i	i	i	i	.	.	.	.
COc1cccc(NC(=O)COc2coc(CN3CCc4ccccc4C3)cc2=O)c1	i	i	i	i	i	.	.	.	.
OC[C@@H](O)C1OC2NC(=S)OC2C1O (stereo not given in full)	i	i	i	i	i	.	.	.	.
COc1cc2ccccc2cc1C(=O)NCCCN1CCOCC1	i	i	i	i	i	.	.	.	.
CCCc1cc(=O)oc2cc(C)cc(OCC(=O)N3CCC(C(N)=O)CC3)c12	i	-4.9*	i	i	i	i	i	i	i
O=C(NC1CCCCCC1)C1CC(=O)N(Cc2ccccc2)C1 (stereo not given)	i	i	i	i	i	.	.	.	.
CC(C)(C)SCCNC(=O)CSc1ccccc1	i	-5*	i	i	i	84%*	i	i	i
COc1ccccc1C(=O)Nc1cccc2c1CCCC2	i	i	i	i	i	.	.	.	.
SMILES	RGS4 pot	MrgX1 antagonist	RGS4 inh	MrgX1 ag	MrgX1 PAM	MrgX1 ant reconf	HEK293 Ca flux	HEK293 Ca counter	HEK293 Ca cntr2
Cc1c(O)ccc2c(CC(=O)N[C@@H](Cc3ccccc3)C(=O)O)cc(=O)oc12	i	-4.9*	i	i	i	84%*	i	i	i
CC1(C)NC(=O)N(CC(=O)N2CCN(c3cccc(C(F)(F)F)c3)CC2)C1=O	i	-6.5*	i	i	i	67%*	i	i	i
O=C(NCCCO)c1ccc2[nH]c3c(c2c1)CCCC3	i	i	i	i	i	.	.	.	.
O=C(CSc1nncc2ccccc12)Nc1cccc(O)c1	i	i	i	i	i	.	.	.	.
COc1ccc(C(O)C(CN2CCOCC2)c2ccccc2)cc1F (stereo not given)	i	-5.6*	i	i	i	i	i	i	i
CCN=C1SC(C(=O)Nc2cc(Cl)cc(Cl)c2)CC(=O)N1CC (stereo not given)	i	-5.3*	i	i	i	i	i	i	i
O=C(/C(=C(\O)c1ccccc1)c1ncc[nH]1)c1ccccc1	i	-9.7*	i	i	i	i	i	i	i
CCOc1ccccc1N1CCN(C/C=C/c2ccc(N(C)C)cc2)CC1	i	-4.7*	i	i	i	i	i	i	i
O=C(CSc1nnc(-c2ccc(O)cc2)o1)NNC(=O)c1ccncc1	i	i	i	i	i	.	.	.	.
COc1cccc2cc(C(=O)C3=C(O)C(=O)N(c4cc(C)on4)C3c3cccs3)oc12 (stereo not given)	i	-5.1*	i	i	i	i	i	i	i
N#C/C(=C/c1ccc(C(=O)O)cc1)C(=O)Nc1ccccc1	i	i	i	i	i	.	.	.	.
Cc1cccc(COc2ccccc2C(=O)NC2CCC(O)CC2)c1 (stereo not given)	i	-10*	i	i	i	i	i	i	i

Compound activity (PubChem)
